# ChEMBL document CHEMBL1137378, “Antibacterial agent discovery using thymidylate synthase biolibrary screening” (J Med Chem, 2006)
# Legend:
# Dihydrofolate reductase = biological target: T1, Dihydrofolate reductase (Homo sapiens, UniProt P00374); assay: Inhibition of human dihydrofolate reductase
# T1 sequence (P00374 whole entry): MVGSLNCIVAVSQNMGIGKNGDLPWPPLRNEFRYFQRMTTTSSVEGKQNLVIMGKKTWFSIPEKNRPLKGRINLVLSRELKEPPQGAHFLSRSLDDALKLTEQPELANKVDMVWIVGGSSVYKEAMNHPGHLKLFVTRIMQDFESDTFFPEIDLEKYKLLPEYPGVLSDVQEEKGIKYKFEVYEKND
# Summary of the method: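 Purified human DHFR assayed spectrophotometrically at 25 °C by the fall in A340 on DHF reduction. Ki from steady-state kinetics.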
# Thymidylate synthase [1] = biological target: Thymidylate synthase (Homo sapiens, UniProt P04818); assay: Inhibition of human thymidylate synthase
# Thymidylate synthase [2] = biological target: T2, Thymidylate synthase (Cryptococcus neoformans var. neoformans B-3501A, UniProt P0CS13); assay: Inhibition of Cryptococcus neoformans thymidylate synthase
# T2 sequence (P0CS13 whole entry): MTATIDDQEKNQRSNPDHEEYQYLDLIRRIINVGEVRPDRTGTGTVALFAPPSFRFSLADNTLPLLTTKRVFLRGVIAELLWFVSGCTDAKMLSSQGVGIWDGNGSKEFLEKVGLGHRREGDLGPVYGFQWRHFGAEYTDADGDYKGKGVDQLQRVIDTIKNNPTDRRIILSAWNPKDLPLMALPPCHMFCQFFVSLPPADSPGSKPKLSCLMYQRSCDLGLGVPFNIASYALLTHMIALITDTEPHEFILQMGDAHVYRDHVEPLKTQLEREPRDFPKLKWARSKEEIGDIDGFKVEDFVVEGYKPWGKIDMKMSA
# Homo sapiens = organism: Homo sapiens; assay: Selectivity Index, Ki for human dihydrofolate reductase/Ki for human thymidylate synthase
# [3] = Specificity Index, Ki for human thymidylate synthase/Ki for Lactobacillus casei thymidylate synthase
# Thymidylate synthase [4] = biological target: T3, Thymidylate synthase (Lactobacillus casei, UniProt P00469); assay: Inhibition of Lactobacillus casei thymidylate synthase; design: species or system Lacticaseibacillus casei
# T3 sequence (P00469 whole entry): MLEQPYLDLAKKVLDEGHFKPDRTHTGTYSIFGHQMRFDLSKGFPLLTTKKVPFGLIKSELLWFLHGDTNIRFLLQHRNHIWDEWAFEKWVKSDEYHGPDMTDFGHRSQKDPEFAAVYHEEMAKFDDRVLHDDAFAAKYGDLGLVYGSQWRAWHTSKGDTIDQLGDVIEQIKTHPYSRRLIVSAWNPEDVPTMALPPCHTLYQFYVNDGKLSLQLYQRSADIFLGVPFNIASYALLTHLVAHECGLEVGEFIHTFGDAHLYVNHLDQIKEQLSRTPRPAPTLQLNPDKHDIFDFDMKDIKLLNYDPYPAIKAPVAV
# [5] = Specificity Index, Ki for human thymidylate synthase/Ki for Cryptococcus neoformans thymidylate synthase
# Summary of the method: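 Specificity index is Ki of hTS divided by Ki of the pathogen TS (LcTS, EcTS or CnTS). Each enzyme was purified to >95% and assayed spectrophotometrically at 340 nm, 20 °C. Buffer was TES 50 mM pH 7.4 with MgCl2, formaldehyde, EDTA and 2-mercaptoethanol, plus dUMP 100 µM, mTHF 140 µM and enzyme 0.07 µM.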
# [6] = Specificity Index, Ki for human thymidylate synthase/Ki for Escherichia coli thymidylate synthase
# Staphylococcus aureus [7] = assay: Antibacterial activity against Staphylococcus aureus 341; assay type: functional
# Summary of the method: (§1)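 Wild-type strain panel (18 Gram-positive and Gram-negative strains). Bacteria grown in Mueller-Hinton broth at 37 °C for 24 h. Exponentially growing cultures diluted in sterile liquid medium to a final inoculum of about 1 × 10⁴ CFU/mL, then exposed to increasing compound concentrations. MIC taken as the lowest concentration with no evident bacterial growth.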
# [8] = test system: Staphylococcus saprophyticus; assay: Antibacterial activity against Staphylococcus saprophyticus ATCC 15305; assay type: functional; summary of the method: as §1
# Listeria monocytogenes [9] = assay: Antibacterial activity against Listeria monocytogenes 7; assay type: functional; summary of the method: as §1
# Escherichia coli [10] = assay: Antibacterial activity against Escherichia coli 292; assay type: functional; summary of the method: as §1
# [11] = test system: Staphylococcus haemolyticus; assay: Antibacterial activity against Staphylococcus haemolyticus ATCC 2997; assay type: functional; summary of the method: as §1
# Listeria monocytogenes [12] = assay: Antibacterial activity against Listeria monocytogenes 6; assay type: functional; summary of the method: as §1
# Listeria monocytogenes [13] = assay: Antibacterial activity against Listeria monocytogenes 5; assay type: functional; summary of the method: as §1
# Listeria monocytogenes [14] = assay: Antibacterial activity against Listeria monocytogenes ATCC 4428; assay type: functional; summary of the method: as §1
# Escherichia coli [15] = assay: Antibacterial activity against Escherichia coli 256; assay type: functional; summary of the method: as §1
# Listeria monocytogenes [16] = assay: Antibacterial activity against Listeria monocytogenes 3; assay type: functional; summary of the method: as §1
# Listeria monocytogenes [17] = assay: Antibacterial activity against Listeria monocytogenes 8; assay type: functional; summary of the method: as §1
# Staphylococcus aureus [18] = assay: Antibacterial activity against Staphylococcus aureus ATCC 29213; assay type: functional; summary of the method: as §1
# Staphylococcus aureus [19] = assay: Antibacterial activity against Staphylococcus aureus 343; assay type: functional; summary of the method: as §1
# Thymidylate synthase [20] = biological target: Thymidylate synthase (Escherichia coli, UniProt C3SWJ7); assay: Inhibition of Escherichia coli thymidylate synthase
# Staphylococcus aureus [21] = assay: Antibacterial activity against Staphylococcus aureus K28; assay type: functional; summary of the method: as §1
# Enterococcus faecalis = assay: Antibacterial activity against Enterococcus faecalis ATCCC29212; assay type: functional; summary of the method: as §1
# Streptococcus = assay: Antibacterial activity against Streptococcus 42; assay type: functional; summary of the method: as §1
# Citrobacter = assay: Antibacterial activity against Citrobacter 224; assay type: functional; summary of the method: as §1
# Listeria monocytogenes [22] = assay: Antibacterial activity against Listeria monocytogenes 4; assay type: functional; summary of the method: as §1
# Thymidylate synthase (Homo sapiens, UniProt P04818), sequence (P04818 whole entry): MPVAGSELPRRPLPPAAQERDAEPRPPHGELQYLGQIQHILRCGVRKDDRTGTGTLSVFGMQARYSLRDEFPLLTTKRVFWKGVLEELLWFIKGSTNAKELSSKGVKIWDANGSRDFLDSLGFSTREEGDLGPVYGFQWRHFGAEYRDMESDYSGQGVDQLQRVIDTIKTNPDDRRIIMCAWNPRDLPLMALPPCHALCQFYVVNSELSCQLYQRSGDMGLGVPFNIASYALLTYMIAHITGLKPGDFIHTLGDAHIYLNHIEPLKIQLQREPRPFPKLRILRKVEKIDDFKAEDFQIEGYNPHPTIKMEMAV
# Thymidylate synthase (Escherichia coli, UniProt C3SWJ7), sequence (C3SWJ7 whole entry): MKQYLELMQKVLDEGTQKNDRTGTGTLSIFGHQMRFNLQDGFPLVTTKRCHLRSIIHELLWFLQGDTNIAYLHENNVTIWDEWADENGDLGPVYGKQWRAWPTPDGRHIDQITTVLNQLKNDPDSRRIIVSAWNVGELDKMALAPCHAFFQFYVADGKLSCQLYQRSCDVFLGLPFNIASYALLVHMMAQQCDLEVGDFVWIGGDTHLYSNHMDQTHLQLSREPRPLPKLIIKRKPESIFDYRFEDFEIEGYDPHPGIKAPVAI
structure (smiles),measurement,setting,value
O=C1OC(c2ccc(O)c(I)c2)(c2ccc(O)c(I)c2)c2cccc3cccc1c23,Ki,Dihydrofolate reductase,94 µM
same,Ki,Thymidylate synthase [1],> 132 µM
same,Ki,Thymidylate synthase [2],16 µM
same,Selectivity index,Homo sapiens,< 1
same,Ratio Ki,[3],> 4
same,Ki,Thymidylate synthase [4],31 µM
same,Ratio Ki,[5],> 8
Cc1cc(O)c(C(C)C)cc1C1(c2cc(C(C)C)c(O)cc2C)OC(=O)c2ccc3ccccc3c21,Ki,Dihydrofolate reductase,13 µM
O=C1OC(c2ccc(O)c(Cl)c2)(c2ccc(O)c(Cl)c2)c2ccc3ccccc3c21,Ki,Thymidylate synthase [2],8.1 µM
O=C1OC(c2ccc(O)cc2)(c2ccc(O)c(Br)c2)c2cccc3cccc1c23 (stereo unspecified),Ratio Ki,[6],> 330
same,MIC,Staphylococcus aureus [7],25 mg/L
same,MIC,[8],10 mg/L
same,MIC,Listeria monocytogenes [9],10 mg/L
same,MIC,Escherichia coli [10],> 50 mg/L
same,MIC,[11],10 mg/L
same,MIC,Listeria monocytogenes [12],10 mg/L
same,MIC,Listeria monocytogenes [13],10 mg/L
same,Ki,Dihydrofolate reductase,3.4 µM
same,Ki,Thymidylate synthase [1],> 132 µM
same,MIC,Listeria monocytogenes [14],10 mg/L
same,MIC,Escherichia coli [15],> 50 mg/L
same,MIC,Listeria monocytogenes [16],10 mg/L
same,MIC,Listeria monocytogenes [17],25 mg/L
same,MIC,Staphylococcus aureus [18],10 mg/L
same,Ki,Thymidylate synthase [2],5.2 µM
same,Selectivity index,Homo sapiens,< 0.02
same,MIC,Staphylococcus aureus [19],10 mg/L
same,Ki,Thymidylate synthase [20],0.4 µM
same,Ratio Ki,[3],> 132
same,Ki,Thymidylate synthase [4],1 µM
same,MIC,Staphylococcus aureus [21],25 mg/L
same,MIC,Enterococcus faecalis,25 mg/L
same,MIC,Streptococcus,10 mg/L
same,Ratio Ki,[5],> 25
same,MIC,Citrobacter,> 50 mg/L
same,MIC,Listeria monocytogenes [22],10 mg/L
